The values that follow come from ChEMBL document CHEMBL4376814, “Novel cyclin-dependent kinase 9 (CDK9) inhibitor with suppression of cancer stemness activity against non-small-cell lung cancer” (Eur J Med Chem, 2019).

SMILES strings stand for the structures. Activity calls are given as the source filed them. The rule behind the calls is not given here.

The target in data set [1] is CDK9/cyclin T1 (Homo sapiens) (UniProt O60563+P50750). Nature of the data set: Inhibition of recombinant full-length human CDK9/cyclinT1 at 1 uM using KTFCGTPEYLAPEVRREPRILSEEEQEMFRDFDYIADWC peptide as substrate measured after 40 mins in presence of [gamma33P]ATP by scintillation counting method relative to control. The class given is protein-complex assay. The method in brief:
(§1)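 Percent inhibition of kinase activity at a single compound concentration, measured by the outsourced Eurofins KinaseProfiler panel. Values are the mean of two independent experiments.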

In data set [2] the test system is NCI-H1975. Nature of the data set: Antiproliferative activity against human NCI-H1975 cells assessed as inhibition of cell viability after 72 hrs by CCK-8 assay. The data set is classed as functional, cell-based. The note with it: NCI-H1975, 72 h. The method in brief: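 Cells kept at 37 °C, 5% CO2 in DMEM or RPMI-1640 with 10% FBS and 1% penicillin/streptomycin, then seeded at 3000 cells/well (adherent) or 10,000 cells/well (suspension). Exposed to a range of concentrations for 72 h. CCK-8 added for 1-4 h before reading A450. […] Three independent experiments.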
A general note: Tetrazolium dyes change colour on reduction, which living cells bring about.

The subject of data set [3] is NCI-H1299. As to the kind of experiment: Induction of apoptosis in human H1299 cells assessed as increase in Bim level at 0.25 to 1 uM after 24 hrs by Western blot analysis. The data set is classed as functional, cell-based. In outline: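 A549 or H1299 cells exposed to the indicated concentrations for 24 h. Protein extracts then immunoblotted for apoptosis-pathway proteins (Bcl2, Bim, cleaved caspase 3).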
In general terms: Immunoblotting shows a protein as a band on a membrane.

The nature of data set [4]: Intrinsic clearance in human liver microsomes at 2 uM in presence of NADPH measured up to 1 hr by HPLC analysis. The data set is classed as ADME, Microsome. (Liver microsomes are a subcellular fraction often used to study metabolism.)
The target in data set [5] is Maternal embryonic leucine zipper kinase (Homo sapiens) (UniProt Q14680). Nature of the data set: Inhibition of recombinant human MELK (1 to 340 residues) at 1 uM using KKLNRTLSFAEPG as substrate measured after 40 mins in presence of [gamma33P]ATP by scintillation counting method relative to control.
Chain of Maternal embryonic leucine zipper kinase (Homo sapiens) (Q14680 whole entry, looked up, the tested form may be a part): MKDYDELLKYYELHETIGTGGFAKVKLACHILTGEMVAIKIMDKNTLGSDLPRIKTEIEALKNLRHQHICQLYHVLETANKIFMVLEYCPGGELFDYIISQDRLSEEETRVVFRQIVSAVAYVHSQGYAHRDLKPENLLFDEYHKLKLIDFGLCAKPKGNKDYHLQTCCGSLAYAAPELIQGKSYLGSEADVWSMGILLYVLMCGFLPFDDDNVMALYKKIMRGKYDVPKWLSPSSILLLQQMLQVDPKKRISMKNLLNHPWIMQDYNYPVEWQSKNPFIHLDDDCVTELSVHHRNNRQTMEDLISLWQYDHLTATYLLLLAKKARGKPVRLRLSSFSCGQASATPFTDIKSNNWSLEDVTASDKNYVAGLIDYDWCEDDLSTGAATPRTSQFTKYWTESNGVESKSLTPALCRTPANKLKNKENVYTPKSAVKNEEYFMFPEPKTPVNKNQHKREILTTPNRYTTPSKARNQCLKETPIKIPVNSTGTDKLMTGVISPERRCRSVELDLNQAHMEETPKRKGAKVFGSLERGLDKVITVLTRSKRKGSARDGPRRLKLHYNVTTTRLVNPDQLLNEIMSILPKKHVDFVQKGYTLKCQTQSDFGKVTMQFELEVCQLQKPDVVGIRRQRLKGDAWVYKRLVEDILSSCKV
Data set [6] deals with Cyclin-dependent kinase 5/CDK5 activator 1 (Homo sapiens) (UniProt Q00535+Q15078). Nature of the data set: Inhibition of recombinant full-length human CDK5/p35 at 1 uM using Histone H1 as substrate measured after 40 mins in presence of [gamma33P]ATP by scintillation counting method relative to control. The data set is classed as protein-complex assay.
Chain of Cyclin-dependent kinase 5/CDK5 activator 1 (Homo sapiens) (Q00535 whole entry): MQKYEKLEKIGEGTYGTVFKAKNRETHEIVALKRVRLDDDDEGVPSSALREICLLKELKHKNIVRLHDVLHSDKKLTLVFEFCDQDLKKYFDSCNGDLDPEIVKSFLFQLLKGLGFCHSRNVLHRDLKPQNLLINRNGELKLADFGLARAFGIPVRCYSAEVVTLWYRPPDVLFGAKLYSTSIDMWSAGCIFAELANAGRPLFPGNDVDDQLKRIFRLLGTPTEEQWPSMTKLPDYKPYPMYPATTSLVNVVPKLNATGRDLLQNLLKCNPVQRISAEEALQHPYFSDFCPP
Chain of Cyclin-dependent kinase 5/CDK5 activator 1 (Homo sapiens) (Q15078 99-307 partner limits assumed): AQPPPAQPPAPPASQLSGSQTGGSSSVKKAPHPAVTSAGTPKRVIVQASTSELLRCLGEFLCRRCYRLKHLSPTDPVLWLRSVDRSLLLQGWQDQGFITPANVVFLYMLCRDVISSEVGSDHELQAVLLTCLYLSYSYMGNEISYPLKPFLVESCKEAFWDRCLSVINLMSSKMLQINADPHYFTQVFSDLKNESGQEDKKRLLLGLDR
Data set [7] deals with Serine/threonine-protein kinase Nek6 (Homo sapiens) (UniProt Q9HC98). As to the kind of experiment: Inhibition of recombinant human NEK6 (2 to end residues) at 1 uM using FLAKSFGSPNRAY as substrate measured after 40 mins in presence of [gamma33P]ATP by scintillation counting method relative to control.
Chain of Serine/threonine-protein kinase Nek6 (Homo sapiens) (Q9HC98 whole entry): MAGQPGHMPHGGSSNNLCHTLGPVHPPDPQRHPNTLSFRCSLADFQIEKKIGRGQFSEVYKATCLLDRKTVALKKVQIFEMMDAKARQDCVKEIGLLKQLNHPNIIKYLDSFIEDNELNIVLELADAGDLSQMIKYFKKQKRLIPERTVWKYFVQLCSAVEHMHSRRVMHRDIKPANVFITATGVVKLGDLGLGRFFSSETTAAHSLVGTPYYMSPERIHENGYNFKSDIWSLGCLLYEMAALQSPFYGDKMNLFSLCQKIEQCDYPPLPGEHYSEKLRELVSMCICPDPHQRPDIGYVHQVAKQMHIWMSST
Data set [8] addresses Serine/threonine-protein kinase NLK (Homo sapiens) (UniProt Q9UBE8). As to the kind of experiment: Inhibition of recombinant human NLK (121 to end residues) at 1 uM using myelin basic protein as substrate measured after 40 mins in presence of [gamma33P]ATP by scintillation counting method relative to control.
Data set [9] has as its target [Pyruvate dehydrogenase (acetyl-transferring)] kinase isozyme 4, mitochondrial (Homo sapiens) (UniProt Q16654). As to the kind of experiment: Inhibition of recombinant full-length human PDHK4 at 1 uM using KKKYHGHSMSDPGVSYRT as substrate measured after 40 mins in presence of [gamma33P]ATP by scintillation counting method relative to control.
Data set [10] has as its system Phosphorylase b kinase gamma catalytic chain, liver/testis isoform (Homo sapiens), P15735 [F290L]. Nature of the data set: Inhibition of recombinant human PhKG2 F290L mutant (1 to 301 residues) at 1 uM using KKLNRTLSFAEPG as substrate measured after 40 mins in presence of [gamma33P]ATP by scintillation counting method relative to control.
In data set [11] the test system is RAC-beta serine/threonine-protein kinase (Homo sapiens), P31751 [S474D]. As to the kind of experiment: Inhibition of recombinant human pkb-beta S474D mutant (120 to end residues) at 1 uM using GRPRTSSFAEGKK as substrate measured after 40 mins in presence of [gamma33P]ATP by scintillation counting method relative to control.
Data set [12] deals with Protein kinase C alpha type (Homo sapiens) (UniProt P17252). As to the kind of experiment: Inhibition of recombinant full-length human PKCalpha at 1 uM using histone H1 as substrate measured after 40 mins in presence of [gamma33P]ATP by scintillation counting method relative to control.
Data set [13] relates to Eukaryotic elongation factor 2 kinase (Homo sapiens), O00418 [H23R]. Nature of the data set: Inhibition of recombinant human EEF2K H23R mutant (2 to end residues) at 1 uM using RKKFGESEKTKTKEFL as substrate measured after 40 mins in presence of [gamma33P]ATP by scintillation counting method relative to control.
Data set [14] deals with Fibroblast growth factor receptor 2 (Homo sapiens) (UniProt P21802). As to the kind of experiment: Inhibition of recombinant human FGFR2 (456 to 770 residues) at 1 uM using poly(Glu, Tyr) 4:1 as substrate measured after 40 mins in presence of [gamma33P]ATP by scintillation counting method relative to control.
Data set [15] is filed under the species Homo sapiens. As to the kind of experiment: Inhibition of recombinant human Plk4 S34T mutant (1 to 273 residues) at 1 uM using casein as substrate measured after 120 mins in presence of [gamma33P]ATP by scintillation counting method relative to control.
The test system of data set [16] is Proto-oncogene tyrosine-protein kinase receptor Ret (Homo sapiens), P07949 [V804M]. Nature of the data set: Inhibition of human Ret V804M mutant (658 to end residues) at 1 uM using KKKVSRSGLYRSPSMPENLNRPR as substrate measured after 40 mins in presence of [gamma33P]ATP by scintillation counting method relative to control. The method in brief:
as §1

In data set [17] the target is Receptor-interacting serine/threonine-protein kinase 1 (Homo sapiens) (UniProt Q13546). Nature of the data set: Inhibition of human RIPK1 (8 to 322 residues) at 1 uM using myelin basic protein as substrate measured after 120 mins in presence of [gamma33P]ATP by scintillation counting method relative to control. The method in brief: as §1
The target of data set [18] is Receptor-type tyrosine-protein kinase FLT3 (Homo sapiens) (UniProt P36888). As to the kind of experiment: Inhibition of recombinant human Flt3 (564 to end residues) at 1 uM using EAIYAAPFAKKK as substrate measured after 40 mins in presence of [gamma33P]ATP by scintillation counting method relative to control.
Data set [19] relates to eIF-2-alpha kinase GCN2 (Homo sapiens), Q9P2K8 [E556G]. Nature of the data set: Inhibition of recombinant full-length human GCN2 E556G mutant at 1 uM using RSRSRSRSRSRSRSR as substrate measured after 40 mins in presence of [gamma33P]ATP by scintillation counting method relative to control.
Chain of eIF-2-alpha kinase GCN2 (Homo sapiens), Q9P2K8 [E556G] (Q9P2K8 whole entry E556G): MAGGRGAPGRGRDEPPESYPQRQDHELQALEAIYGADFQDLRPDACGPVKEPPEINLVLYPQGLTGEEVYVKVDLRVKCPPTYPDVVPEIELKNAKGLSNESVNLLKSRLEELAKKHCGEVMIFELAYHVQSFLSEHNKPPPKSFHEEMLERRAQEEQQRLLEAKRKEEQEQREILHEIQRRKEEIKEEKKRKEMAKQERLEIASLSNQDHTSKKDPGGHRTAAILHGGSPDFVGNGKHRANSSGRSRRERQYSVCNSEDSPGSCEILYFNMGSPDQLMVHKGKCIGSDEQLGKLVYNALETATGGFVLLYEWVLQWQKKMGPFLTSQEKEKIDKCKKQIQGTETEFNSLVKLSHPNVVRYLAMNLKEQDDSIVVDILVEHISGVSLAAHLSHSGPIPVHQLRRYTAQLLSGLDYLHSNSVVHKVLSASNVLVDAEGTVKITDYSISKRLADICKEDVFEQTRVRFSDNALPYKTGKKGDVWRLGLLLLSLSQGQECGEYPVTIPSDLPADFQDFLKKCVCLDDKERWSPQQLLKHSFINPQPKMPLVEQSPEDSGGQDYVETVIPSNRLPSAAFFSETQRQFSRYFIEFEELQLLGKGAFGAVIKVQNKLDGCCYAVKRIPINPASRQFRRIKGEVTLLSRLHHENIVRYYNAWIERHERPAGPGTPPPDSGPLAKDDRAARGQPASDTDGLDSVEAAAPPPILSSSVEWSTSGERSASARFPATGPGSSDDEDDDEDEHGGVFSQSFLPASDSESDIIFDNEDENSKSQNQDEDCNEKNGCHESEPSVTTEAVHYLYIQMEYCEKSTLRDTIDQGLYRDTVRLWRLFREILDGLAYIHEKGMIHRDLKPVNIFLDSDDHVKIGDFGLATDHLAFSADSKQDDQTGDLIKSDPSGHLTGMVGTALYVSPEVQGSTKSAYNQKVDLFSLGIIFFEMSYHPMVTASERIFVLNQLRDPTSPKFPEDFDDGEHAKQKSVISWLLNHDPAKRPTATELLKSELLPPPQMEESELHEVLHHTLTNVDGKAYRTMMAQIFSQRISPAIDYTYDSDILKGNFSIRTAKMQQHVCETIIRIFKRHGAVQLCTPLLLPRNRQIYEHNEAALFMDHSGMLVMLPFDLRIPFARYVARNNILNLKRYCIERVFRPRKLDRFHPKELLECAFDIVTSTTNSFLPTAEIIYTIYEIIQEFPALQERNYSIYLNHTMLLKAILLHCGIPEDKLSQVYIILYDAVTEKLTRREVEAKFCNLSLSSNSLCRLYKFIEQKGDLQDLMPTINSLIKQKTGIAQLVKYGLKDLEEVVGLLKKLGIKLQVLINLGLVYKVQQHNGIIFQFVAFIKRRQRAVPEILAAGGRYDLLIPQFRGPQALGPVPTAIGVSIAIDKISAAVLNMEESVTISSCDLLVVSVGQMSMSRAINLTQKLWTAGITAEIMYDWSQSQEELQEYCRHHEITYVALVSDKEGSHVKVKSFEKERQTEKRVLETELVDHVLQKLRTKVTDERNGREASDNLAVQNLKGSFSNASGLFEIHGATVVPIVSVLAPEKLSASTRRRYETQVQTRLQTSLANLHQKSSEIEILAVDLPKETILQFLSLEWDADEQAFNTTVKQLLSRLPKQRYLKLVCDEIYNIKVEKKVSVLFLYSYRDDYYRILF
Data set [20] deals with Serine/threonine-protein kinase MAK (Homo sapiens) (UniProt P20794). Nature of the data set: Inhibition of recombinant full-length human MAK at 1 uM using RRRFRPASPLRGPPK as substrate measured after 120 mins in presence of [gamma33P]ATP by scintillation counting method relative to control.
Data set [21] relates to NCI-H1299. Nature of the data set: Antitumour activity against human H1299 cells xenografted in Balb/c mouse assessed as effect on cyclin T1 level at 20 to 80 mg/kg, po administered for 3 weeks by immunohistochemistry.

Chain of [Pyruvate dehydrogenase (acetyl-transferring)] kinase isozyme 4, mitochondrial (Homo sapiens) (Q16654 whole entry, looked up, the tested form may be a part, canonical isoform): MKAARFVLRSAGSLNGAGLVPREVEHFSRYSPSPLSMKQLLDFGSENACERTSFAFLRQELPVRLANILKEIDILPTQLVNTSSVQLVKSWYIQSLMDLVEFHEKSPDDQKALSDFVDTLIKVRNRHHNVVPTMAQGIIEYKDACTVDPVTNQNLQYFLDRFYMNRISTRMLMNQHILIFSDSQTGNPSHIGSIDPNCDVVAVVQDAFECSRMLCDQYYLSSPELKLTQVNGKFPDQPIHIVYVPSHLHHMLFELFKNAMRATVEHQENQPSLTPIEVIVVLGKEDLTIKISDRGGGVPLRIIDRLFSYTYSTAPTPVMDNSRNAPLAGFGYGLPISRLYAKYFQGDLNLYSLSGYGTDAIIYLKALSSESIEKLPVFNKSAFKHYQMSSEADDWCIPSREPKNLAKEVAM
Chain of Proto-oncogene tyrosine-protein kinase receptor Ret (Homo sapiens), P07949 [V804M] (P07949 whole entry V804M): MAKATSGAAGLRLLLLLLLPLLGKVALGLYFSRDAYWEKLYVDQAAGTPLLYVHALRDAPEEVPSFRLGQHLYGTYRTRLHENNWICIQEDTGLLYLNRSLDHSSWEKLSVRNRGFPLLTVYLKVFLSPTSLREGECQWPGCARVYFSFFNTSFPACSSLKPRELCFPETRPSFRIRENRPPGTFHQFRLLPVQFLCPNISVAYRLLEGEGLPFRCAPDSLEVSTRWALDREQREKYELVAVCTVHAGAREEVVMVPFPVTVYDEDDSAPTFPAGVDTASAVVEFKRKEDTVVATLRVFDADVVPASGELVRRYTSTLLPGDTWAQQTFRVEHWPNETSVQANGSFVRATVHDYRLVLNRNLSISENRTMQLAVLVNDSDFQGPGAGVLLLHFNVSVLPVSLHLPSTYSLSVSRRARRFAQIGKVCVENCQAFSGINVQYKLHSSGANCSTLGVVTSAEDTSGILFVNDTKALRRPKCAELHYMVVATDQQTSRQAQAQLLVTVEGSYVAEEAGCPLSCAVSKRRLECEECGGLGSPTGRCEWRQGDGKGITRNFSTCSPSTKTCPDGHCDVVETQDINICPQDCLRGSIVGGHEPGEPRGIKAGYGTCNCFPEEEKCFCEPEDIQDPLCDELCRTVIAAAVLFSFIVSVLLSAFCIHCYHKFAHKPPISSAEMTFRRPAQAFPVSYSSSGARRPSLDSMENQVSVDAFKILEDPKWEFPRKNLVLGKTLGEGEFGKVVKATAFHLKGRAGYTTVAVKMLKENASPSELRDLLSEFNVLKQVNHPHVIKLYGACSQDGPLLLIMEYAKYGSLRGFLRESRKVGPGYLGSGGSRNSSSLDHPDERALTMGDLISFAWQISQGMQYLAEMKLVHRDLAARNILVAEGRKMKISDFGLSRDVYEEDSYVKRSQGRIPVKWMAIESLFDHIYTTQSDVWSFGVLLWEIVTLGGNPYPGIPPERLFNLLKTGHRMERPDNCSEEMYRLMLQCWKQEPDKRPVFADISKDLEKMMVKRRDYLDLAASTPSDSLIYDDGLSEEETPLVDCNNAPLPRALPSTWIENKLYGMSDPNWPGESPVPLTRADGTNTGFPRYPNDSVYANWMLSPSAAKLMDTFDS
Chain of Phosphorylase b kinase gamma catalytic chain, liver/testis isoform (Homo sapiens), P15735 [F290L] (P15735 whole entry F290L, the tested form may be a part, canonical isoform): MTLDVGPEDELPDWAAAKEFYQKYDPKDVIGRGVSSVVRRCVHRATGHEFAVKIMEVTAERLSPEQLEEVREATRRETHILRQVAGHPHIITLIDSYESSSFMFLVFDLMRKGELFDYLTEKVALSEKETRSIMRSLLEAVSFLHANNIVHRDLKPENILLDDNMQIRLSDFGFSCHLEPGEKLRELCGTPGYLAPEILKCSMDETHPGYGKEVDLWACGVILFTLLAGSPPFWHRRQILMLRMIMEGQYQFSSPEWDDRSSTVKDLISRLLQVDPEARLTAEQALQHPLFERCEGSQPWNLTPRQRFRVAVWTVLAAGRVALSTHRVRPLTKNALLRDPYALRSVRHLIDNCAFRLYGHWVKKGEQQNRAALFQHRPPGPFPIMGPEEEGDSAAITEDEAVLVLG

As for `CN(C)C(=O)c1cc2cnc(Nc3ccc(NC(=O)CCCCCCCN=C=S)cc3)nc2n1C1CCCC1`, the inhibition (commonly the change of the read-out against control, counted positive when it falls) in [1] is 98%; in [5], 88%; in [6] it was 59%; in [7], 4%; in [8], 13%; in data set [9] it was -3%. Besides, the inhibition in [10] is 28%; in data set [11] it was 23%; in [12] it was 68%; in [13] it was -10%; in data set [14], 27%; in data set [15] it was 50%. Further, the inhibition was 58% in data set [16]; 37% in data set [17]; 66% in [18]; 0% in data set [19]; 94% in data set [20]. Also, the IC50 – broadly, the midpoint of a concentration-inhibition curve – in [2] was 837 nM. In addition, the outcome in data set [3] was Active. The CLH in data set [4] stood at 70 µL/min/mg. For the same compound, the result in data set [21] was inactive.
